Active and inactive are the calls of the source. The calls are words filed in the database; no cut-off is given here.
Tests used:
[1] = tested on: Staphylococcus epidermidis; experiment: Antibiofilm activity against Staphylococcus epidermidis ATCC 12228 incubated for 24 hrs by crystal violet-staining based assay; format: functional
Procedure, shortened: (§1)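 Biofilm prevention: 0.5 McFarland inoculum (2.5 µL) in 100 µL TSB with 2% w/v glucose, compound present from the start over 100–0.1 µg/mL, 37 °C 24 h. Washed with PBS, stained 0.1% w/v crystal violet 30 min, eluted with 33% v/v acetic acid, read at 570 nm. BIC50 (50% inhibition versus untreated control) derived by linear regression; triplicate, repeated at least twice.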

Staphylococcus aureus [2] = experiment: Antibiofilm activity against Staphylococcus aureus ATCC 6538 incubated for 24 hrs by crystal violet-staining based assay; format: functional; procedure, shortened: as §1
Staphylococcus aureus [3] = experiment: Antimicrobial activity against Staphylococcus aureus ATCC 25923 assessed as growth inhibition of planktonic forms incubated for 24 hrs; format: organism-based; conditions: in vitro
Procedure, shortened: (§2)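 Broth microdilution in tryptic soy broth. Two-fold series 100 to 0.75 μg/mL made from a 1 mg/mL stock in 0.9% NaCl. Inoculum ~10⁶ cfu/mL taken from a 24 h culture, 37 °C 24 h.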

Staphylococcus aureus [4] = experiment: Antibiofilm activity against Staphylococcus aureus ATCC 25923 incubated for 24 hrs by crystal violet-staining based assay; format: functional; procedure, shortened: as §1
Pseudomonas aeruginosa [5] = experiment: Antimicrobial activity against Pseudomonas aeruginosa ATCC 15442 assessed as growth inhibition of planktonic forms incubated for 24 hrs; format: organism-based; conditions: in vitro; procedure, shortened: as §2
Escherichia coli [6] = experiment: Antimicrobial activity against Escherichia coli ATCC 25922 assessed as growth inhibition of planktonic forms incubated for 24 hrs; format: organism-based; conditions: in vitro; procedure, shortened: as §2
Pseudomonas aeruginosa [7] = experiment: Antibiofilm activity against Pseudomonas aeruginosa ATCC 15442 incubated for 24 hrs by crystal violet-staining based assay; format: functional; procedure, shortened: as §1
[8] = tested on: Staphylococcus epidermidis; experiment: Antimicrobial activity against Staphylococcus epidermidis ATCC 12228 assessed as growth inhibition of planktonic forms incubated for 24 hrs; format: organism-based; conditions: in vitro; procedure, shortened: as §2
Staphylococcus aureus [9] = experiment: Antimicrobial activity against Staphylococcus aureus ATCC 6538 assessed as growth inhibition of planktonic forms incubated for 24 hrs; format: organism-based; conditions: in vitro; procedure, shortened: as §2
Escherichia coli [10] = experiment: Antibiofilm activity against Escherichia coli ATCC 25922 incubated for 24 hrs by crystal violet-staining based assay; format: functional; procedure, shortened: as §1
Escherichia coli [11] = experiment: Antibiofilm activity against Escherichia coli ATCC 25922 assessed as inhibition of biofilm formation at 100 ug/ml incubated for 24 hrs by crystal violet-staining based assay; format: functional; conditions: ATCC 25922, 24 h
Staphylococcus aureus [12] = experiment: Antibiofilm activity against Staphylococcus aureus ATCC 25923 assessed as inhibition of biofilm formation at 100 ug/ml incubated for 24 hrs by crystal violet-staining based assay; format: functional; conditions: ATCC 25923, 24 h
Pseudomonas aeruginosa [13] = experiment: Antibiofilm activity against Pseudomonas aeruginosa ATCC 15442 assessed as inhibition of biofilm formation at 100 ug/ml incubated for 24 hrs by crystal violet-staining based assay; format: functional; conditions: ATCC 15442, 24 h
Staphylococcus aureus [14] = experiment: Antibiofilm activity against Staphylococcus aureus ATCC 6538 assessed as inhibition of biofilm formation at 100 ug/ml incubated for 24 hrs by crystal violet-staining based assay; format: functional; conditions: ATCC 6538, 24 h
Bacteria = experiment: Inhibition of recombinant bacterial SrtA at 100 uM using 5-FAM/QXL 520 Sortase as substrate preincubated for 10 mins followed by substrate addition and measured every 5 mins for 60 mins by fluorescence assay
Procedure, shortened: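 FRET kit assay: 2.5 µg/ml recombinant SrtA, 4 µM fluorescent peptide substrate, compound at 100 µM in 1% DMSO. Compound and enzyme added first, then substrate. Fluorescence (Ex/Em 490/520 nm) recorded every 5 min for 60 min. Substrate without enzyme served as negative control and 4-(hydroxymercuri)benzoic acid as positive control.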

Compound | MBIC50 [1] | MBIC50 (Staphylococcus aureus [2]) | MIC (Staphylococcus aureus [3]) | MBIC50 (Staphylococcus aureus [4]) | MIC (Pseudomonas aeruginosa [5]) | MIC (Escherichia coli [6]) | MBIC50 (Pseudomonas aeruginosa [7]) | MIC [8] | MIC (Staphylococcus aureus [9]) | MBIC50 (Escherichia coli [10]) | inhibition at 100 µg/mL (Escherichia coli [11]) | inhibition [1] | inhibition (Staphylococcus aureus [2]) | inhibition at 100 µg/mL (Pseudomonas aeruginosa [13]) | inhibition (Staphylococcus aureus [4]) | other results
FC(F)(F)c1ccc(-c2cn3nc(-c4c[nH]c5ccccc45)sc3n2)cc1 | inactive | inactive | > 100 µg/mL | inactive | > 100 µg/mL | > 100 µg/mL | inactive | > 100 µg/mL | > 100 µg/mL | inactive | – | – | – | – | – | –
Cn1cc(-c2nn3cc(-c4ccc([N+](=O)[O-])cc4)nc3s2)c2cc(Cl)ccc21 | 78 µM | 33 µM | > 100 µg/mL | – | > 100 µg/mL | > 100 µg/mL | – | > 100 µg/mL | > 100 µg/mL | – | < 15% | Dose-dependent effect | Dose-dependent effect | < 15% | – | inhibition at 100 µg/mL (Staphylococcus aureus [12]): < 15%
Cn1cc(-c2nn3cc(-c4ccccc4)nc3s2)c2cc(Cl)ccc21 | 36.5 µM | – | > 100 µg/mL | – | > 100 µg/mL | > 100 µg/mL | – | > 100 µg/mL | > 100 µg/mL | – | < 15% | Dose-dependent effect | – | < 15% | – | inhibition at 100 µg/mL (Staphylococcus aureus [14]): < 15%; inhibition at 100 µg/mL (Staphylococcus aureus [12]): < 15%
Cn1cc(-c2nn3cc(-c4ccc(C(F)(F)F)cc4)nc3s2)c2ccccc21 | inactive | inactive | > 100 µg/mL | inactive | > 100 µg/mL | > 100 µg/mL | inactive | > 100 µg/mL | > 100 µg/mL | inactive | – | – | – | – | – | –
Br.Fc1ccc(-c2cn3nc(-c4c[nH]c5ccc(Br)cc45)sc3n2)cc1 | inactive | inactive | > 100 µg/mL | inactive | > 100 µg/mL | > 100 µg/mL | inactive | > 100 µg/mL | > 100 µg/mL | inactive | – | – | – | – | – | –
Br.Brc1ccc2[nH]cc(-c3nn4cc(-c5ccccc5)nc4s3)c2c1 | inactive | inactive | > 100 µg/mL | inactive | > 100 µg/mL | > 100 µg/mL | inactive | > 100 µg/mL | > 100 µg/mL | inactive | – | – | – | – | – | –
Cn1cc(-c2nn3cc(-c4ccc(F)cc4)nc3s2)c2cc(Cl)ccc21 | 17 µM | 50.4 µM | > 100 µg/mL | – | > 100 µg/mL | > 100 µg/mL | – | > 100 µg/mL | > 100 µg/mL | – | < 15% | Dose-dependent effect | Dose-dependent effect | < 15% | – | inhibition at 100 µg/mL (Staphylococcus aureus [12]): < 15%
Br.COc1cccc(-c2cn3nc(-c4c[nH]c5ccc(Br)cc45)sc3n2)c1 | inactive | inactive | > 100 µg/mL | inactive | > 100 µg/mL | > 100 µg/mL | inactive | > 100 µg/mL | > 100 µg/mL | inactive | – | – | – | – | – | –
Br.Clc1ccc2[nH]cc(-c3nn4cc(-c5ccccc5)nc4s3)c2c1 | inactive | inactive | > 100 µg/mL | inactive | > 100 µg/mL | > 100 µg/mL | inactive | > 100 µg/mL | > 100 µg/mL | inactive | – | – | – | – | – | –
Br.COc1ccc(OC)c(-c2cn3nc(-c4c[nH]c5ccc(Cl)cc45)sc3n2)c1 | 18.9 µM | 0.5 µM | > 100 µg/mL | 24.2 µM | > 100 µg/mL | > 100 µg/mL | – | > 100 µg/mL | > 100 µg/mL | 91.5 µM | – | Dose-dependent effect | Dose-dependent effect | < 15% | Dose-dependent effect | MBIC90 (Staphylococcus aureus [2]): 16.2 µg/mL; inhibition (Bacteria): inactive; inhibition (Escherichia coli [10]): Dose-dependent effect
Br.COc1cccc(-c2cn3nc(-c4cn(C)c5ccccc45)sc3n2)c1 | 41.9 µM | 28 µM | > 100 µg/mL | 1.8 µM | > 100 µg/mL | > 100 µg/mL | – | > 100 µg/mL | > 100 µg/mL | – | < 15% | Dose-dependent effect | Dose-dependent effect | < 15% | Dose-dependent effect | MBIC90 (Staphylococcus aureus [4]): 23.3 µg/mL; inhibition (Bacteria): inactive
Br.COc1cccc(-c2cn3nc(-c4c[nH]c5ccccc45)sc3n2)c1 | 33.4 µM | 37 µM | > 100 µg/mL | 80.2 µM | > 100 µg/mL | > 100 µg/mL | 80.2 µM | > 100 µg/mL | > 100 µg/mL | 69.7 µM | – | Dose-dependent effect | Dose-dependent effect | – | Dose-dependent effect | inhibition (Pseudomonas aeruginosa [7]): Dose-dependent effect; inhibition (Escherichia coli [10]): Dose-dependent effect
Br.Cn1cc(-c2nn3cc(-c4ccc(F)cc4)nc3s2)c2cc(Br)ccc21 | inactive | inactive | > 100 µg/mL | inactive | > 100 µg/mL | > 100 µg/mL | inactive | > 100 µg/mL | > 100 µg/mL | inactive | – | – | – | – | – | –
FC(F)(F)c1ccc(-c2cn3nc(-c4c[nH]c5ccc(Cl)cc45)sc3n2)cc1 | 24.5 µM | 12.6 µM | > 100 µg/mL | 9.7 µM | > 100 µg/mL | > 100 µg/mL | – | > 100 µg/mL | > 100 µg/mL | – | < 15% | Dose-dependent effect | Dose-dependent effect | < 15% | Dose-dependent effect | –
Br.Cn1cc(-c2nn3cc(-c4ccc([N+](=O)[O-])cc4)nc3s2)c2cc(Br)ccc21 | 71.7 µM | 3.1 µM | > 100 µg/mL | 20.9 µM | > 100 µg/mL | > 100 µg/mL | 38.6 µM | > 100 µg/mL | > 100 µg/mL | 19.6 µM | – | Dose-dependent effect | Dose-dependent effect | – | Dose-dependent effect | inhibition (Pseudomonas aeruginosa [7]): Dose-dependent effect; inhibition (Escherichia coli [10]): Dose-dependent effect
Cn1cc(-c2nn3cc(-c4ccc([N+](=O)[O-])cc4)nc3s2)c2ccccc21 | 21 µM | 3 µM | > 100 µg/mL | 21 µM | > 100 µg/mL | > 100 µg/mL | 30.1 µM | > 100 µg/mL | > 100 µg/mL | 34.3 µM | – | Dose-dependent effect | Dose-dependent effect | – | Dose-dependent effect | inhibition (Pseudomonas aeruginosa [7]): Dose-dependent effect; inhibition (Escherichia coli [10]): Dose-dependent effect

— ChEMBL document CHEMBL4339190, “2,6-Disubstituted imidazo[2,1-b][1,3,4]thiadiazole derivatives as potent staphylococcal biofilm inhibitors” (Eur J Med Chem, 2019)
